Consider three molecules from ChEMBL document CHEMBL4033785, “Increased Potency and Selectivity for Group III Metabotropic Glutamate Receptor Agonists Binding at Dual sites” (J Med Chem, 2018).

Active and inactive are the calls of the source. No cut-off for these calls is given here.

The target of assay [1] is T1, Metabotropic glutamate receptor 6 (Homo sapiens, UniProt O15303). Nature of the assay: Agonist activity at mGlu6 (unknown origin) expressed in HEK293 cells coexpressing chimeric Gq/i protein assessed as increase in intracellular calcium accumulation by Fluo-4 AM dye based fluorescence assay. The assay is classed as functional, cell-based.
T1 sequence (O15303 whole entry): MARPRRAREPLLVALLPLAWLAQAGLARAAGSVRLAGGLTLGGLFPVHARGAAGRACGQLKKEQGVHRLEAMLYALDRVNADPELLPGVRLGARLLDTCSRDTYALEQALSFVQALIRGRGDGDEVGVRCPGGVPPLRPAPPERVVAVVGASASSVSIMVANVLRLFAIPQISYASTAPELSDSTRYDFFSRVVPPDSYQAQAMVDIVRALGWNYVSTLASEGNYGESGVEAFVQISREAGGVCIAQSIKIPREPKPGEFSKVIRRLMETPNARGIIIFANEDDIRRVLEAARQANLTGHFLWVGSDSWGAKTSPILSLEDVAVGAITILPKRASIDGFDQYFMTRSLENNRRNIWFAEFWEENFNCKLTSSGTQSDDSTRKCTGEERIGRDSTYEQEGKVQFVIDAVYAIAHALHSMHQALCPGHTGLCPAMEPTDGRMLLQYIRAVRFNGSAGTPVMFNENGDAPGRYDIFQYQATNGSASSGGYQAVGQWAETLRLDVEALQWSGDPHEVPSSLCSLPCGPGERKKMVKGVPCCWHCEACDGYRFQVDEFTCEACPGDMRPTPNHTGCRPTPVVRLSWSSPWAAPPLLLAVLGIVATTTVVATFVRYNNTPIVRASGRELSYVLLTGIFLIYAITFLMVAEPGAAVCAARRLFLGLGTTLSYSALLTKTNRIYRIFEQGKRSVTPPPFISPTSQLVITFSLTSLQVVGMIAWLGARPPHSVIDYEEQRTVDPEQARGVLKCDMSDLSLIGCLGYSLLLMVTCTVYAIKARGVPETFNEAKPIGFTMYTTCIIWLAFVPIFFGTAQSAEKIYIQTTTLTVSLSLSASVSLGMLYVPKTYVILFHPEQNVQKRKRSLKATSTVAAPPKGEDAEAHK
For assay [2], the species on record is Homo sapiens. Nature of the assay: Selectivity ratio of EC50 for mGlu8 (unknown origin) expressed in HEK293 cells coexpressing chimeric Gq/i protein assessed as [3H]inositol phosphate accumulation to EC50 for mGlu4 (unknown origin) expressed in HEK293 cells coexpressing chimeric Gq/i protein assessed as [3H]inositol phosphate accumulation. The assay is classed as cell-based. Summed up:
(§1)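 Ratio of mGlu8 EC50 to mGlu4 EC50, both from the same functional assay. Both receptors were co-expressed in HEK293 cells with chimeric G-protein and EAAT3 and read by 3H-IP accumulation or by Fluo-4 Ca2+ release.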

The target of assay [3] is T2, Metabotropic glutamate receptor 7 (Homo sapiens, UniProt Q14831). Nature of the assay: Agonist activity at mGlu7 (unknown origin) expressed in HEK293 cells coexpressing chimeric Gq/i protein assessed as [3H]inositol phosphate accumulation at 300 uM after 30 mins by scintillation and luminescence counting method. It is filed as functional, cell-based. Summed up: (§2)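 Receptor transiently co-expressed in HEK293 cells (electroporation) with chimeric G-protein and glutamate transporter EAAT3. Cells labelled overnight with 3H-myoinositol, stimulated with agonist 30 min, lysed 1 h in cold 0.1 M formic acid. 3H-IP isolated on Dowex ion exchange and counted. IP expressed relative to IP plus membrane radioactivity. Points in triplicate; EC50 from Hill-equation fit.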
T2 sequence (Q14831 whole entry): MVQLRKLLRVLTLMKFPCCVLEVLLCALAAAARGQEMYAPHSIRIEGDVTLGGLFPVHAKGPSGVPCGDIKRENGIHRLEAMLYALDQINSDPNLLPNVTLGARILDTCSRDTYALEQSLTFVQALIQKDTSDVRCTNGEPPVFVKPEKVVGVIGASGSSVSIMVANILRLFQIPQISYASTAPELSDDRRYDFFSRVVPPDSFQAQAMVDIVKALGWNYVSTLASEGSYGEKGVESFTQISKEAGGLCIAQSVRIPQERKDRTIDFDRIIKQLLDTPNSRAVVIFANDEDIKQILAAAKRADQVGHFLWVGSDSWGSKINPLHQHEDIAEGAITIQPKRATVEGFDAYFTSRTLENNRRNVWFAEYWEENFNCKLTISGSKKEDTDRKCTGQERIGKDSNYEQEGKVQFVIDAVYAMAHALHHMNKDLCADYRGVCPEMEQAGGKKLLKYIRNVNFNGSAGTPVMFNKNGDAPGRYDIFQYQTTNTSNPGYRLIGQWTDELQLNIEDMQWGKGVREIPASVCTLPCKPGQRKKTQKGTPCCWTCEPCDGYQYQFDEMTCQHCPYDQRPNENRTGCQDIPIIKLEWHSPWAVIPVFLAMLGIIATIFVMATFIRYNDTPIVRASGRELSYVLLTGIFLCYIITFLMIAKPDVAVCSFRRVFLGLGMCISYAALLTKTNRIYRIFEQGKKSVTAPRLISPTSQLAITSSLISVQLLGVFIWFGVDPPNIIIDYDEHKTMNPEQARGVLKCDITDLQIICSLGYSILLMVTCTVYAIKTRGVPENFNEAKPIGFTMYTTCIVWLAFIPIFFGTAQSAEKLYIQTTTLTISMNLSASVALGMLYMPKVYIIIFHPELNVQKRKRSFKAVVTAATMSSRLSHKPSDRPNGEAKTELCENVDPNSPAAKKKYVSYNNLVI

Assay [4] deals with Metabotropic glutamate receptor 4 (Homo sapiens, UniProt Q14833). Nature of the assay: Agonist activity at mGlu4 (unknown origin) expressed in HEK293 cells coexpressing chimeric Gq/i protein assessed as increase in intracellular calcium accumulation by Fluo-4 AM dye based fluorescence assay. It is filed as functional, cell-based. In general terms: Calcium assays in cells follow changes in intracellular calcium, usually with a dye or a luminescent sensor.
Sequence of Metabotropic glutamate receptor 4 (Homo sapiens, UniProt Q14833) (Q14833 whole entry): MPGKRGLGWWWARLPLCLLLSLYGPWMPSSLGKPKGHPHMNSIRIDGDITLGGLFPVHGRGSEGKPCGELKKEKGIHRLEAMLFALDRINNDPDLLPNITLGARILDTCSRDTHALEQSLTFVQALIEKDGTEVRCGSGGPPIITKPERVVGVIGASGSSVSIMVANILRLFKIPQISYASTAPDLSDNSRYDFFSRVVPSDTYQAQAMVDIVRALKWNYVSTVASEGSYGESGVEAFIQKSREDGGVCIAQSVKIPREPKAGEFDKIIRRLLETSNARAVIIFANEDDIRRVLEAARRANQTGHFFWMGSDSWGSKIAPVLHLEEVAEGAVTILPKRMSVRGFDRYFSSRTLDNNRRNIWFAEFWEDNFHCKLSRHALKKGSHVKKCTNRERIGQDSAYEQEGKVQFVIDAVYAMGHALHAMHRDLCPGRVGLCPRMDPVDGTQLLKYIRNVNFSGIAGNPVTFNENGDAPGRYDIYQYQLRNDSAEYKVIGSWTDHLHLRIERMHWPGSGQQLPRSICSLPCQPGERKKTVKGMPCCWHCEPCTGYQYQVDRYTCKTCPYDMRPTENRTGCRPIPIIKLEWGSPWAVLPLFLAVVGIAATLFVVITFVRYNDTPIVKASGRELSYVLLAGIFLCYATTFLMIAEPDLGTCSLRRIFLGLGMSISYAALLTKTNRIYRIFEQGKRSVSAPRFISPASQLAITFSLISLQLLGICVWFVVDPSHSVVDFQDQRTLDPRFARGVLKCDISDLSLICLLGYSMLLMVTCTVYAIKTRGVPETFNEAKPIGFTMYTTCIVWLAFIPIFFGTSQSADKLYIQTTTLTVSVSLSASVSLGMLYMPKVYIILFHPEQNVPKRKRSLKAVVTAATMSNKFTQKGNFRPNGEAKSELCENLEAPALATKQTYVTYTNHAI

Assay [5] deals with T1, Metabotropic glutamate receptor 6. Nature of the assay: Agonist activity at mGlu6 (unknown origin) expressed in HEK293 cells coexpressing chimeric Gq/i protein assessed as [3H]inositol phosphate accumulation after 30 mins by scintillation and luminescence counting method. The assay is classed as functional, cell-based. An outline of the steps:
as §2

The target of assay [6] is T3, Metabotropic glutamate receptor 8 (Homo sapiens, UniProt O00222). Briefly: Agonist activity at mGlu8 (unknown origin) expressed in HEK293 cells coexpressing chimeric Gq/i protein assessed as increase in intracellular calcium accumulation by Fluo-4 AM dye based fluorescence assay. The assay is classed as functional, cell-based.
T3 sequence (O00222 whole entry): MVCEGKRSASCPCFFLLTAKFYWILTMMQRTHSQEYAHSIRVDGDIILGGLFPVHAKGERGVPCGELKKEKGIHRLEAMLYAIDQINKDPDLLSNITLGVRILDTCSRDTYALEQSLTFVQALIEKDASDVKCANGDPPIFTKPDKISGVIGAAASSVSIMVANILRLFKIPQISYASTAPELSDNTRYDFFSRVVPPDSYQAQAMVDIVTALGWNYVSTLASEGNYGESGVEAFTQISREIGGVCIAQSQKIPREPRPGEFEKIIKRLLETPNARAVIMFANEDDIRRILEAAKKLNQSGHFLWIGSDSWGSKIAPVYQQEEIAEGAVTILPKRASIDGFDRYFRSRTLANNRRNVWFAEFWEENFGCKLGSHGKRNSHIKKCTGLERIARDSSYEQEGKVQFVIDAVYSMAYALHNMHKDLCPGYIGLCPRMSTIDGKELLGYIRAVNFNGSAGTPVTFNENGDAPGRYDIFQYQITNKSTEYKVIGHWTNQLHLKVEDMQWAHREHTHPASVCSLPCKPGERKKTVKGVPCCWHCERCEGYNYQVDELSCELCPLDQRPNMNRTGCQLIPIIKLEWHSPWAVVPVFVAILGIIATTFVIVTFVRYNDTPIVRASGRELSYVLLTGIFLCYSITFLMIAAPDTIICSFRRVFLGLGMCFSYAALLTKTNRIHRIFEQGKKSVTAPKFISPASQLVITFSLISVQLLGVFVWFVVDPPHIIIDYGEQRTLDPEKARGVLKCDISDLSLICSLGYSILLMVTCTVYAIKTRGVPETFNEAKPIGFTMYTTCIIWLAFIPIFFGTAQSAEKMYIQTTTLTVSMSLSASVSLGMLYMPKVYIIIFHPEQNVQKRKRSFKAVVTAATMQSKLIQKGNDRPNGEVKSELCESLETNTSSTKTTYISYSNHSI
The target in assay [7] is T3, Metabotropic glutamate receptor 8. Briefly: Agonist activity at mGlu8 (unknown origin) expressed in HEK293 cells coexpressing chimeric Gq/i protein assessed as [3H]inositol phosphate accumulation after 30 mins by scintillation and luminescence counting method. It is filed as functional, cell-based. An outline of the steps: as §2
Assay [8] is filed under the species Homo sapiens. Nature of the assay: Selectivity ratio of EC50 for mGlu8 (unknown origin) expressed in HEK293 cells coexpressing chimeric Gq/i protein assessed as increase in intracellular calcium accumulation to EC50 for mGlu4 (unknown origin) expressed in HEK293 cells coexpressing chimeric Gq/i protein assessed as increase in intracellular calcium accumulation. The assay is classed as cell-based. An outline of the steps: as §1

The target of assay [9] is Glutamate NMDA receptor; Grin1/Grin2a (Rattus norvegicus, UniProt P35439+Q00959). Nature of the assay: Antagonist activity at rat GluN1a/GluN2A receptors expressed in Xenopus laevis oocytes assessed as inhibition of L-glutamate/[…] induced current amplitude at holding potential of -60 mV by […]. The assay is classed as cell-based. (In general: Patch clamp records ionic current or voltage across a cell membrane.)

Assay [10] has as its target Ionotropic glutamate receptor NMDA1/2B (Rattus norvegicus, UniProt P35439+Q01097). Nature of the assay: Antagonist activity at rat GluN1a/mouse GluN2B receptors expressed in Xenopus laevis oocytes assessed as inhibition of L-glutamate/[…] induced current amplitude at holding potential of -60 mV by […]. The assay is classed as cell-based.
For assay [11], the target named is Metabotropic glutamate receptor 4 (Rattus norvegicus) (UniProt P31423). Briefly: Agonist activity at mGlu4 in rat purkinje cells assessed as increase in mean paired-pulse facilitation at 100 uM treated for 5 mins by whole cell patch clamp assay relative to control. The assay is classed as cell-based. An outline of the steps:
(§3)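 Sagittal cerebellar vermis slices (250 μm) from 18−29-day-old rats. Purkinje cells whole-cell clamped at 28−30 °C. Parallel-fiber EPSCs evoked by paired stimuli 40 ms apart; PPF taken as second/first amplitude, averaged per cell. Agonist bath-applied 5 min from a 40 mM water stock. EC50 and Hill coefficient fitted across independent experiments.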

Assay [12] has as its target Metabotropic glutamate receptor 4 (Mus musculus, UniProt Q68EF4). Nature of the assay: Agonist activity at mGlu4 in C57/Bl6 mouse GP neurons assessed as inhibition of striatopallidal GABAergic inhibitory postsynaptic current amplitude by whole cell patch clamp assay.
For assay [13], the target named is Metabotropic glutamate receptor 4 (Mus musculus) (UniProt Q68EF4). Briefly: Agonist activity at mGlu4 in C57/Bl6 mouse GP neurons assessed as inhibition of striatopallidal GABAergic inhibitory postsynaptic current amplitude at 3 uM by whole cell patch clamp assay relative to control.
Sequence of Metabotropic glutamate receptor 4 (Mus musculus) (Q68EF4 whole entry): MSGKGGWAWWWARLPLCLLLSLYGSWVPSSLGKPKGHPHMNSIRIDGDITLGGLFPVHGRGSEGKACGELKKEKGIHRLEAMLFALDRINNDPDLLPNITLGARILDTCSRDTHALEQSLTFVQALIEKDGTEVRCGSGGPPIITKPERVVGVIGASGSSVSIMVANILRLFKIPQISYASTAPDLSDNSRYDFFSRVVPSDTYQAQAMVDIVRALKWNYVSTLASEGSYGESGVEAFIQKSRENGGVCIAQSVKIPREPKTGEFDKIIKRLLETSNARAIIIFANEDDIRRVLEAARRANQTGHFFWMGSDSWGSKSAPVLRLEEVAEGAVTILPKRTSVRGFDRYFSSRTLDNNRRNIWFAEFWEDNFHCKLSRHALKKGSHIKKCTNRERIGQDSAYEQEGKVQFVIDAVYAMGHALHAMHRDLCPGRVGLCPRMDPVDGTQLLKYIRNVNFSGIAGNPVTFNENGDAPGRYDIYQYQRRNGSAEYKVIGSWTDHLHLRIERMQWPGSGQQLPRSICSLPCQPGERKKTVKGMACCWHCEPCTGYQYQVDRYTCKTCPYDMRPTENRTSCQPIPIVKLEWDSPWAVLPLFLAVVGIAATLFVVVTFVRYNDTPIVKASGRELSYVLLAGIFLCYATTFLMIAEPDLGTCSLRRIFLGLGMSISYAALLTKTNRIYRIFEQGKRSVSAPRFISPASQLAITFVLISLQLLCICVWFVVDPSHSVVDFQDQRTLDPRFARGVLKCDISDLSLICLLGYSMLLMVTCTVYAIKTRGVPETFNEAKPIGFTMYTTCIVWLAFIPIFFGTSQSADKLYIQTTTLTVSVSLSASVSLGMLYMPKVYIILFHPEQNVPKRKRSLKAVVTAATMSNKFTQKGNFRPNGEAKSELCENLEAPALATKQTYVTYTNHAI
In assay [14] the target is Metabotropic glutamate receptor 4 (Rattus norvegicus) (UniProt P31423). Nature of the assay: Agonist activity at mGlu4 in rat purkinje cells assessed as mean decrease in parallel fiber-induced excitary postsynaptic currents amplitude for second response at 100 uM treated for 5 mins by whole cell patch clamp assay relative to control. On the set-up: scale not given: the % may be the effect or the level left. It is filed as cell-based. An outline of the steps:
as §3

Assay [15] has as its target T4, Metabotropic glutamate receptor 4 (Rattus norvegicus, UniProt P31423). Nature of the assay: (§4) Agonist activity at mGlu4 assessed as decrease in PF-induced presynaptic calcium amplitude in rat coronal slices by Fluo-4FF-AM dye based fluorescence assay. It is filed as functional. An outline of the steps: (§5)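 Coronal cerebellar slices (250 μm) from 18−29-day-old rats. Parallel fibers loaded by focal Fluo-4FF-AM (100 μM); recording at least 45 min later at 28−30 °C. Excitation 485 nm, emission 530 nm, photometer in a 20×50 μm window over the molecular layer. ΔF/F bleach-corrected. Agonist bath-applied from a 40 mM water stock; EC50 and Hill coefficient fitted.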

Assay [16] addresses Metabotropic glutamate receptor 4 (Rattus norvegicus) (UniProt P31423). The description is as §4. The assay is classed as functional. An outline of the steps: as §5
The target is the same in assay [17]. Nature of the assay: Agonist activity at mGlu4 in rat purkinje cells assessed as mean decrease in parallel fiber-induced excitary postsynaptic currents amplitude for first response at 100 uM treated for 5 mins by whole cell patch clamp assay relative to control. On the set-up: scale not given: the % may be the effect or the level left. It is filed as cell-based. An outline of the steps:
as §3

The target is the same in assay [18]. Nature of the assay: Agonist activity at mGlu4 in rat purkinje cells assessed as mean decrease in parallel fiber-induced excitary postsynaptic currents amplitude for first response treated for 5 mins by whole cell patch clamp assay. It is filed as cell-based. An outline of the steps: as §3
Assay [19] has the same target. Briefly: Agonist activity at mGlu4 assessed as decrease in PF-induced presynaptic calcium amplitude in rat coronal slices at 100 uM by Fluo-4FF-AM dye based fluorescence assay relative to control. It is filed as functional. On the set-up: scale not given: the % may be the effect or the level left. An outline of the steps: as §5
Assay [20] concerns the target T4, Metabotropic glutamate receptor 4. Nature of the assay: Agonist activity at mGlu4 in Wistar rat striatum assessed as decrease in striatal GABAergic inhibitory post-synaptic potential by whole cell patch clamp assay.
The target is the same in assay [21]. Briefly: Agonist activity at mGlu4 in Wistar rat striatum assessed as decrease in corticostriatal glutamatergic excitatory post-synaptic potential by whole cell patch clamp assay.
Assay [22] concerns the target T2, Metabotropic glutamate receptor 7. Briefly: Agonist activity at mGlu7 (unknown origin) expressed in HEK293 cells coexpressing chimeric Gq/i protein assessed as [3H]inositol phosphate accumulation after 30 mins by scintillation and luminescence counting method. It is filed as functional, cell-based. Summed up: as §2

Sequence of Metabotropic glutamate receptor 4 (Rattus norvegicus) (P31423 whole entry): as the sequence (Q68EF4 whole entry) above, with G24A, S25P, A280G, T339M, R482L, V705I, C713G, A895T counted along it
T4 sequence (P31423 whole entry): as the sequence (Q68EF4 whole entry) above, with G24A, S25P, A280G, T339M, R482L, V705I, C713G, A895T counted along it
Sequence of Metabotropic glutamate receptor 4 (Mus musculus, UniProt Q68EF4) (Q68EF4 whole entry): as the sequence (Q68EF4 whole entry) above

`Cc1ccc(C(O)P(=O)(O)CC[C@H](N)C(=O)O)cc1[N+](=O)[O-]` (stereo partly specified): the EC50 (as a rule, the concentration giving half of the maximal effect) in assay [1] is 4 µM; in [4] it was 3.3 µM; in assay [5] it was over 100 µM; in assay [6] it was 1.6 µM; in assay [7], 5.6 µM. Besides, the Ratio EC50 in the assay filed under Homo sapiens [2] was 1.6; in the assay filed under Homo sapiens [8] it was 0.5. The result in assay [3] was inactive.
For the molecule `COc1cc(C(O)P(=O)(O)CC[C@H](N)C(=O)O)cc([N+](=O)[O-])c1O` (mixture of isomers), the IC50 (commonly the concentration needed to halve the response being measured) was 1100 µM in assay [9] and 2300 µM in assay [10]. The Activity in assay [11] is 2.29 to 2.91%; in [14] it was 26.4%; in assay [16], “Dose-dependent effect”; in assay [17], 39.2%; in [18] it was “Dose-dependent effect”; in [19], 12.5%. Moreover, the EC50 in [12] was 0.2 µM; in assay [4], 0.9 µM; in assay [6], 19.4 µM; in assay [15] it was 20 µM. For the same molecule, the Imax in [13] and in assay [16] was 40% throughout.
With `N[C@@H](CCP(=O)(O)C(O)c1csc([N+](=O)[O-])c1)C(=O)O` (stereo partly specified), the Ratio EC50 in the assay listed under Homo sapiens [2] was 3.2; in the assay listed under Homo sapiens [8] it was 2. Further, the EC50 is 0.32 µM in [20]; 0.19 µM in [4]; 9.32 µM in [21]; 3.6 µM in assay [5]; 0.38 µM in [6]; 0.51 µM in assay [7]. The EC50 in assay [22] came out at 418 µM.
